NR2E3 ag-1 = agonists of human NR2E3 nuclear receptor; CHO-S Gal4-NCOR/VP16-NR2E3 two-hybrid, luciferase; inhibition of corepressor binding, % at 3.98 µM; 360,000 tested, 0.35% active;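 active = inhibition above the mean of all tested compounds plus 3 SD, cut at about 70% in these data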;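 note: 0% = DMSO with NR2E3 transfected cells and 100% = cells lacking NR2E3 construct; higher means lower luciferase signal from less NR2E3 corepressor binding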
Target sequence (Q9Y5X4 whole entry, looked up, the tested form may be a part): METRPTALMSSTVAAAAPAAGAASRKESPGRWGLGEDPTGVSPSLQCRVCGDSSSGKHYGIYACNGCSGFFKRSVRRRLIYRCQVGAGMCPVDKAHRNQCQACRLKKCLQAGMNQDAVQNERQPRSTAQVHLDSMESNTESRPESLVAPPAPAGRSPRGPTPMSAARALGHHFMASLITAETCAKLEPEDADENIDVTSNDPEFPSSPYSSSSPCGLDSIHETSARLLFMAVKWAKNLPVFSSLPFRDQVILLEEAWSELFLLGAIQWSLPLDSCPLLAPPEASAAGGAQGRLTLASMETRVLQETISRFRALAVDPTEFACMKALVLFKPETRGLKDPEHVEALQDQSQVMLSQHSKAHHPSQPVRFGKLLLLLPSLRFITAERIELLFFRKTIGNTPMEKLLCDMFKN
HIF act = HIF pathway transcriptional activation | U2OS HRE-luciferase reporter, luminescence; normalized: DMSO 0%, desferrioxamine 100% | activation, % at 7.5 µM (by protocol) | 300,000 tested, 0.32% active | AID 1910;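 active = mean activation of at least 10% of the iron chelator positive control signal, with at least half of replicates also reaching 10%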
LMP1 NFkB inh = Epstein-Barr LMP1 NF-kappaB reporter inhibition; LMP1-induced NF-kappaB luciferase reporter cells, luminescence; inhibition, % at 12.5 µM; 350,000 tested, 0.69% active; in the data active = inhibition above about 41%;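 note: 0% = neutral control wells and 100% = reference inhibitor control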
NR2E3 ag-2 = activates human photoreceptor nuclear receptor NR2E3; inhibition of corepressor binding, % at 4.78 µM; GST-NR2E3/biotin-RetCOR TR-FRET, 1536-well; Q9Y5X4; 320,000 tested, 0.12% active;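 active = percent inhibition above the cutoff of mean plus 3 SD of all tested compounds, set per screening campaign, cut at about 20% in these data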;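 note: 0% = DMSO wells and 100% = biotin wells as full block of FRET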
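Format: 1536-well format; test system: GST-NR2E3 and biotin-RetCOR proteins; read-out basis: percent inhibition of TR-FRET ratio; timing: 5 h incubation at 4 °C; detection: time-resolved FRET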
TROY NFkB inh = blocks TROY-dependent signaling in reporter cells; Q293 LMP1-TROYcd NF-kB luciferase reporter, 4 h; inhibition, % at 10 µM; 360,000 tested, 0.98% active;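 active = compounds whose plate-normalised and pattern-corrected inhibition of the luciferase reporter signal at the single screening dose is 50% or more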
NR2E3 ag confirm = NR2E3 agonism confirmed in two-hybrid assay. shares compounds with NR2E3 ag-1. inhibition, % at 3.98 µM. CHO-S mammalian two-hybrid NR2E3-NCOR, luciferase luminescence. AID 624378. 2,300 tested, 51% active;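 active = average inhibition above a cutoff equal to the mean inhibition of all tested compounds plus one SD, cut at about 70% in these data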;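 note: 0% = DMSO in NR2E3 cells and 100% = DMSO in cells lacking NR2E3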
GAL4-VP16 luc = counter-screen for NR2E3 agonists: GAL4-VP16 reporter inhibitors; shares compounds with NR2E3 ag-1; CHO-S GAL4-VP16 luciferase reporter, luminescence; inhibition, % at 3.98 µM; 2,300 tested, 29% active; AID 624379;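 active = mean inhibition above a cutoff equal to the average over all tested compounds plus one standard deviation, cut at about 70% in these data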;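 note: luciferase from a UAS reporter driven by GAL4-VP16 transactivation; 0% = DMSO with VP16-transfected cells and 100% = DMSO with cells lacking VP16; higher means less reporter light so more repression of VP16 activity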
Starred values were filed as active, the others as inactive; nt = no result given. Rows were chosen to be rich in hits. Some 2% of all compounds tested hit in one or more screens of this group.

SMILES	NR2E3 ag-1	HIF act	LMP1 NFkB inh	NR2E3 ag-2	TROY NFkB inh	NR2E3 ag confirm	GAL4-VP16 luc
Cn1c2ccccc2c2nnc(SCC(=O)Nc3ccccc3F)nc21	7	1	1	10	-10	nt	nt
C=CCN1C(=O)S/C(=C/c2ccc(Sc3nc4ccccc4[nH]3)o2)C1=O	50	0	20	-2	52*	81*	69
O=C(COC(=O)c1ccccc1-n1cnnn1)c1ccccc1	-26	-32	-12	-1	36	nt	nt
Cc1ccc(-c2csc3ncnc(Sc4nnc(CN5CCCCCC5=O)o4)c23)cc1	69	1	42*	2	35	-15	15
COc1ccc(C)cc1NC(=O)c1ccccc1NS(=O)(=O)c1ccc(Cl)s1	101*	0	-13	3	58*	99*	90*
Cc1cc(C(N)=O)c2ccccc2n1	5	0	-41	1	-23	nt	nt
c1ccc(-c2nc(N3CCCCCC3)c3ccccc3n2)nc1	109*	3	32	-1	11	100*	73*
COc1ccc(-n2ncc3c2CC(C)(C)CC3NC(=O)CCn2nc(C)cc2C)cc1 (stereo not drawn)	25	-1	4	-1	-1	nt	nt
C[C@H](CO)N1C[C@H](C)[C@@H](CN(C)C(=O)Nc2ccc3c(c2)OCCO3)OCc2cnnn2CCCC1=O	63	nt	-8	nt	-53	8	-22
CCOC(=O)c1cnc(Nc2nc3ccccc3o2)nc1CSc1nnc(C)s1	-98	2	-10	0	13	nt	nt
Cc1nc2ccccc2c(N)c1C(=O)/C=C/c1ccccc1	51	0	24	0	22	-3	17
FC(F)(F)c1ccccc1/C=N/n1c(COc2ccccc2)n[nH]c1=S	-7	2	-10	-1	-15	nt	nt
COc1ccc(S(=O)(=O)/N=C2\C=C(Nc3ccc(O)cc3)C(=O)c3ccccc32)cc1	114*	-7	74*	-1	35	99*	100*
COc1ccc(C(=O)NCCS(=O)(=O)N2CCN(Cc3ccccc3)CC2)cc1	5	0	-3	3	0	nt	nt
COc1ccc(-c2nc(CS(=O)(=O)CC(=O)NCc3cccc(F)c3)c(C)o2)cc1	7	0	-3	-1	7	nt	nt
COc1ccc(Br)cc1Cn1nnc(C(=O)Nc2ccc3c(c2)OCCO3)c1N	56	1	-10	1	6	65	12
CCc1nc2ccc(C(=O)N(CC)CCN(C)C)cn2c1N(C)Cc1nccs1	18	nt	nt	nt	-5	nt	nt
CCOC(=O)C1=NN2C(O)C3(C)CC(C(=O)OCC)=NN3C(O)C2(C)C1 (stereo not drawn)	5	nt	-6	nt	3	nt	nt
CCCN(CCC)c1nc(-c2ccccn2)nc2ccccc12	104*	5	37	nt	20	99*	85*
COc1ccccc1-c1cc(C(F)(F)F)nc(N2CCCC2)n1	-7	0	-13	3	10	nt	nt
CC(O)(c1cccnc1)c1nc(-c2cccc(C(F)(F)F)c2)cs1 (stereo not drawn)	67	nt	nt	nt	14	51	39
COc1ccc(C(=O)Cn2c(C(C)=O)nc3ccccc32)cc1	63	nt	-1	nt	-43	15	8
N#CC(=C(O)CN1CCN(c2ccccc2F)CC1)c1nc(-c2ccccc2)cs1	57	nt	-6	nt	-2	37	43
Cc1ccc(C2(c3ccc(C)cc3)CC2C(=O)Nc2ccc([N+](=O)[O-])cc2O)cc1 (stereo not drawn)	100*	-2	38	0	56*	99*	90*
COc1cccc(COc2cc3ccccc3nc2C)c1	73*	1	-10	1	10	94*	76*
SMILES	NR2E3 ag-1	HIF act	LMP1 NFkB inh	NR2E3 ag-2	TROY NFkB inh	NR2E3 ag confirm	GAL4-VP16 luc
CN(C(=O)OC(C)(C)C)c1ccc(-c2nc3ccccc3s2)cc1	89*	-4	81*	2	89*	86*	77*
Cc1cccc(-c2cc(C(=O)Nc3sc(C)c(C)c3C(N)=O)c3ccccc3n2)c1	5	0	27	6	30	nt	nt
CC1OC2CC(=O)OC2C2=C1C(=O)c1c(O)cccc1C2=O (stereo not drawn)	101*	nt	nt	nt	57*	98*	98*
CC(C)CNc1ncnc2c1ncn2[C@H]1CN(Cc2ccc(-c3ccccc3)cc2)C[C@@H](CO)O1	63	nt	nt	nt	28	89*	67
CCCOc1cc(N)ccc1C(=O)OCCN(CC)CC	-3	nt	-3	-2	3	nt	nt
Cc1ccc(C(=O)NNC(=O)c2ccc(-n3cncn3)c([N+](=O)[O-])c2)cc1	-5	-1	9	-2	11	nt	nt
COc1cccc(-c2cc(C(=O)N3CC4(C)CC3CC(C)(C)C4)no2)c1 (stereo not drawn)	-25	0	-1	4	-16	nt	nt
CC(=O)c1cn(CCOc2cc(C)ccc2C)c2ccccc12	90*	1	0	9	0	93*	83*
O=C(Cn1cnc2ccccc21)Nc1ccc(SC(F)F)cc1	68	1	2	4	-17	94*	78*
Cc1cccc(N2CCN(C(=O)C3CCC(CNS(=O)(=O)c4cccs4)CC3)CC2)c1C (stereo not drawn)	49	0	24	6	49	36	51
COC(=O)c1ccc(-c2nc(O)c(C)s2)cc1	17	0	3	0	3	nt	nt
COc1ccc(CCNc2c(C)c(C)nc3ncnn23)cc1	93*	1	12	1	13	94*	75*
O=C(O)C1C2C=CC(C2)C1C(=O)Nc1ccc2c(c1)OCCO2 (stereo not drawn)	63	0	9	0	52*	22	-3
Cc1ccc(-c2csc(NC(=O)c3cc([N+](=O)[O-])ccc3N3CCOCC3)n2)cc1	-18	0	3	1	26	nt	nt
COc1cccc(-n2nnnc2SCC(=O)Nc2nc3c(s2)CCCC3)c1	10	1	7	0	-18	nt	nt
Cc1ccc(-c2nc(CS(=O)(=O)CC(=O)N3CCCCCC3)c(C)o2)cc1	51	0	-7	-2	19	7	53
CCOC(=O)c1cnc(-n2nc(C)cc2C)nc1NC1CCCC1	94*	1	34	2	42	30	0
COc1ccc(-c2nsc3c(N4CCCCC4C)ncnc23)cc1 (stereo not drawn)	94*	-8	73*	6	91*	84*	72*
S=C(Nc1ccccc1)N1CCC(Cc2ccccc2)CC1	3	0	0	3	2	nt	nt
CC1(C(=O)Nc2ccc3[nH]ncc3c2)CCN1C(=O)Cc1ccc(-c2ccccc2)cc1 (stereo not drawn)	53	nt	nt	nt	37	78*	65
c1ccc(-c2nnc3sc(CN4CCc5ccccc54)cn23)cc1	51	1	9	-1	-22	30	12
COC(=O)C1=C(C)NC(=O)NC1c1ccc(OC)c(OC)c1 (stereo not drawn)	-4	nt	1	nt	15	nt	nt
CCCN1CCN(C(=O)C2CCN(S(=O)(=O)c3c(C)noc3/C=C/c3ccc(C)cc3)CC2)CC1	11	-1	-4	-7	10	nt	nt

Screens: PubChem BioAssay, several laboratories
